Experiments:
Type in all cases: functional
Mus musculus [1] = test: Compound was evaluated for the hypolipidemic activity in CF1 male mice at a dose of 20 mg/kg per day intraperitoneally for serum triglyceride at 16th day.; conditions: route intraperitoneal
In short: (§1)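 CF1 male mice (~30 g) were dosed ip daily. Tail-vein blood was collected on day 9 and day 16 between 8:00 and 9:30 a.m. Serum cholesterol was measured by modified Liebermann–Burchard on duplicate 25-µL samples. Triglyceride was measured on day 16 in a separate group, duplicate 50-µL samples. Values are % control, mean ± SD, N = 6; Student's t test.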

Mus musculus [2] = test: Compound was evaluated for the hypolipidemic activity in CF1 male mice at a dose of 20 mg/kg per day intraperitoneally for serum cholesterol at 16th day.; conditions: route intraperitoneal; in short: as §1
Mus musculus [3] = test: Hypolipidemic activity in CF1 male mice at a dose of 20 mg/kg per day, serum cholesterol measured on the 9th day
In short: (§2)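 CF1 male mice (~30 g) were given 20 mg/kg per day ip at 11:00 a.m.; N = 6 per group. Tail-vein serum was collected in nonheparinized microcapillaries. Cholesterol was measured on days 9 and 16 by modified Liebermann–Burchard on duplicate 25 µL samples. Triglyceride was measured on day 16 in a separate group, duplicate 50 µL. Values are % control ± SD; Student's t test.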

Mus musculus [4] = test: Hypolipidemic activity in CF1 male mice at a dose of 20 mg/kg per day, serum triglyceride measured on the 16th day; in short: as §2
Mus musculus [5] = test: Hypolipidemic activity in CF1 male mice at a dose of 20 mg/kg per day, serum cholesterol measured on the 16th day; in short: as §2
Mus musculus [6] = test: Compound was evaluated for the hypolipidemic activity in CF1 male mice at a dose of 20 mg/kg per day intraperitoneally of serum cholesterol at 9th day; conditions: route intraperitoneal; in the assay text read “150 mg/kg” for “20 mg/kg”; in short: as §1

`O=C(O)c1ccc(C2C(=O)c3ccccc3C2=O)cc1` was tested, and the Control (Mus musculus [1]) was 95%, the Control (Mus musculus [2]) was 78% and the “Serum cholesterol, % of control” value (Mus musculus [3]) was 95%.
`O=C1c2ccccc2C(=O)C1c1ccc2ccccc2c1` was tested, and the “Serum triglyceride, % of control” value (Mus musculus [4]) was 66%, the “Serum cholesterol, % of control” value (Mus musculus [5]) was 66% and the “Serum cholesterol, % of control” value (Mus musculus [3]) was 72%.
For `O=C1CC(=O)c2ccccc21`, the “Serum triglyceride, % of control” value (Mus musculus [4]) was 79%, the “Serum cholesterol, % of control” value (Mus musculus [5]) was 60% and the “Serum cholesterol, % of control” value (Mus musculus [3]) was 74%.
`CCOc1ccc(C2C(=O)c3ccccc3C2=O)cc1` was tested, and the “Serum triglyceride, % of control” value (Mus musculus [4]) was 81%, the “Serum cholesterol, % of control” value (Mus musculus [5]) was 59% and the “Serum cholesterol, % of control” value (Mus musculus [3]) was 66%.
For `O=C1c2ccccc2C(=O)C1c1c(Cl)cccc1Cl`, the “Serum triglyceride, % of control” value (Mus musculus [4]) was 61%, the “Serum cholesterol, % of control” value (Mus musculus [5]) was 68% and the “Serum cholesterol, % of control” value (Mus musculus [3]) was 71%.
With `CCC1C(=O)c2ccccc2C1=O` the “Serum triglyceride, % of control” value (Mus musculus [4]) was 63%, the “Serum cholesterol, % of control” value (Mus musculus [5]) was 60% and the “Serum cholesterol, % of control” value (Mus musculus [3]) was 63%.
In the case of `CC1C(=O)c2ccccc2C1=O`, the “Serum triglyceride, % of control” value (Mus musculus [4]) is reported as 61%, the “Serum cholesterol, % of control” value (Mus musculus [5]) is reported as 58% and the “Serum cholesterol, % of control” value (Mus musculus [3]) is reported as 74%.
`O=C1c2ccccc2C(=O)C1c1ccc(Cl)cc1Cl` was tested, and the “Serum triglyceride, % of control” value (Mus musculus [4]) was 87%, the “Serum cholesterol, % of control” value (Mus musculus [5]) was 73% and the “Serum cholesterol, % of control” value (Mus musculus [3]) was 89%.
With `CCCCCC1C(=O)c2ccccc2C1=O` the “Serum triglyceride, % of control” value (Mus musculus [4]) was 70%, the “Serum cholesterol, % of control” value (Mus musculus [5]) was 64% and the “Serum cholesterol, % of control” value (Mus musculus [3]) was 65%.
In the case of `O=C1c2ccccc2C(=O)C1c1ccc(Cl)c(Cl)c1`, the “Serum triglyceride, % of control” value (Mus musculus [4]) is reported as 89%, the “Serum cholesterol, % of control” value (Mus musculus [5]) is reported as 84% and the “Serum cholesterol, % of control” value (Mus musculus [3]) is reported as 93%.
`Cc1ccc(C2C(=O)c3ccccc3C2=O)c(C)c1` was tested, and the “Serum triglyceride, % of control” value (Mus musculus [4]) was 58%, the “Serum cholesterol, % of control” value (Mus musculus [5]) was 54% and the “Serum cholesterol, % of control” value (Mus musculus [3]) was 61%.
For `COc1cccc(C2C(=O)c3ccccc3C2=O)c1`, the “Serum triglyceride, % of control” value (Mus musculus [4]) was 55%, the “Serum cholesterol, % of control” value (Mus musculus [5]) was 67% and the “Serum cholesterol, % of control” value (Mus musculus [3]) was 75%.
For `O=C(O)c1ccccc1C1C(=O)c2ccccc2C1=O`, the Control (Mus musculus [1]) was 52%, the Control (Mus musculus [2]) was 78% and the “Serum cholesterol, % of control” value (Mus musculus [3]) was 79%.
In the case of `CCCCC1C(=O)c2ccccc2C1=O`, the “Serum triglyceride, % of control” value (Mus musculus [4]) is reported as 63%, the “Serum cholesterol, % of control” value (Mus musculus [5]) is reported as 58% and the “Serum cholesterol, % of control” value (Mus musculus [3]) is reported as 74%.
With `O=C1c2ccccc2C(=O)C1c1ccc(-c2ccccc2)cc1` the “Serum triglyceride, % of control” value (Mus musculus [4]) was 63%, the “Serum cholesterol, % of control” value (Mus musculus [5]) was 64% and the “Serum cholesterol, % of control” value (Mus musculus [3]) was 78%.
With `CCCC1C(=O)c2ccccc2C1=O` the “Serum triglyceride, % of control” value (Mus musculus [4]) was 52%, the “Serum cholesterol, % of control” value (Mus musculus [5]) was 66% and the “Serum cholesterol, % of control” value (Mus musculus [3]) was 68%.
`Cc1ccccc1C1C(=O)c2ccccc2C1=O` was tested, and the “Serum triglyceride, % of control” value (Mus musculus [4]) was 49%, the “Serum cholesterol, % of control” value (Mus musculus [5]) was 69% and the “Serum cholesterol, % of control” value (Mus musculus [3]) was 73%.
With `COc1ccc(C2C(=O)c3ccccc3C2=O)c(OC)c1` the “Serum triglyceride, % of control” value (Mus musculus [4]) was 87%, the “Serum cholesterol, % of control” value (Mus musculus [5]) was 74% and the “Serum cholesterol, % of control” value (Mus musculus [3]) was 89%.
For `O=C1c2ccccc2C(=O)C1c1cccc(Cl)c1`, the “Serum triglyceride, % of control” value (Mus musculus [4]) was 70%, the “Serum cholesterol, % of control” value (Mus musculus [5]) was 60% and the “Serum cholesterol, % of control” value (Mus musculus [3]) was 70%.
`O=C1c2ccccc2C(=O)C1c1ccccc1Cl` was tested, and the “Serum triglyceride, % of control” value (Mus musculus [4]) was 55%, the “Serum cholesterol, % of control” value (Mus musculus [5]) was 56% and the “Serum cholesterol, % of control” value (Mus musculus [3]) was 75%.
`COc1ccc(C2C(=O)c3ccccc3C2=O)cc1OC` was tested, and the “Serum triglyceride, % of control” value (Mus musculus [4]) was 66%, the “Serum cholesterol, % of control” value (Mus musculus [5]) was 69% and the “Serum cholesterol, % of control” value (Mus musculus [3]) was 75%.
In the case of `Cc1ccc(C2C(=O)c3ccccc3C2=O)cc1`, the “Serum triglyceride, % of control” value (Mus musculus [4]) is reported as 42%, the “Serum cholesterol, % of control” value (Mus musculus [5]) is reported as 65% and the “Serum cholesterol, % of control” value (Mus musculus [3]) is reported as 68%.
For `Cc1cccc(C2C(=O)c3ccccc3C2=O)c1`, the “Serum triglyceride, % of control” value (Mus musculus [4]) was 51%, the “Serum cholesterol, % of control” value (Mus musculus [5]) was 71% and the “Serum cholesterol, % of control” value (Mus musculus [3]) was 75%.
For `COc1ccccc1C1C(=O)c2ccccc2C1=O`, the “Serum triglyceride, % of control” value (Mus musculus [4]) was 48%, the “Serum cholesterol, % of control” value (Mus musculus [5]) was 72% and the “Serum cholesterol, % of control” value (Mus musculus [3]) was 79%.
`O=C1c2ccccc2C(=O)C1c1ccc(Br)cc1` [BROMINDIONE] was tested, and the “Serum triglyceride, % of control” value (Mus musculus [4]) was 66%, the “Serum cholesterol, % of control” value (Mus musculus [5]) was 56% and the “Serum cholesterol, % of control” value (Mus musculus [3]) was 72%.
In the case of `CCOC(=O)C(C)(C)Oc1ccc(Cl)cc1` [CLOFIBRATE], the Control (Mus musculus [6]) is reported as 88%, the “Serum triglyceride, % of control” value (Mus musculus [4]) is reported as 75% and the “Serum cholesterol, % of control” value (Mus musculus [5]) is reported as 87%.
For `O=C1c2ccccc2C(=O)C1c1ccc(Cl)cc1` [CLORINDIONE], the “Serum triglyceride, % of control” value (Mus musculus [4]) was 47%, the “Serum cholesterol, % of control” value (Mus musculus [5]) was 63% and the “Serum cholesterol, % of control” value (Mus musculus [3]) was 64%.
For `O=C1c2ccccc2C(=O)C1c1ccccc1` [PHENINDIONE], the “Serum triglyceride, % of control” value (Mus musculus [4]) was 60%, the “Serum cholesterol, % of control” value (Mus musculus [5]) was 60% and the “Serum cholesterol, % of control” value (Mus musculus [3]) was 64%.
